Measured values reported in ChEMBL document CHEMBL1132467, “Structural specificity of chloroquine-hematin binding related to inhibition of hematin polymerization and parasite growth” (J Med Chem, 1999).

test system: Plasmodium falciparum; experiment: Parasite growth in chloroquine-sensitive Plasmodium falciparum NF54; assay type: functional, organism-based
Summary of the method: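 P. falciparum NF54 or K1 was maintained by the Trager-Jensen culture method with minor variations. Growth inhibition was measured by a semiautomated microdilution assay on asynchronous stock cultures.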

Compound | IC50 [µM]
CCN(CC)CCCC(C)Nc1cc(C)nc2cc(Cl)ccc12 (stereo not given) | 0.15
CCN(CC)CCCC(C)Nc1ccnc2ccccc12 (stereo not given) | 0.35
CCN(CC)CC(C)Nc1ccnc2cc(Cl)ccc12 (stereo not given) | 0.041
CCN(CC)CCCC(C)Nc1ccnc2cc([N+](=O)[O-])ccc12 (stereo not given) | 0.015
CCN(CC)CCCC(C)Nc1ccnc2cc(N)ccc12 (stereo not given) | 2.6
CCN(CC)CCCC(C)Nc1ccnc2cc(Br)ccc12 (stereo not given) | 0.093
CCN(CC)CCCC(C)Nc1c(C)cnc2cc(Cl)ccc12 (stereo not given) | 0.02
CCNCCCC(C)Nc1ccnc2cc(Cl)ccc12 (stereo not given) [DESETHYLCHLOROQUINE] | 0.045
Nc1ccnc2cc(Cl)ccc12 | 1.7
CCC(CC)CCCC(C)Nc1ccnc2cc(Cl)ccc12 (stereo not given) | 0.054
CCN(CC)CCCC(C)Nc1ccnc2ccc(Cl)cc12 (stereo not given) | 0.17
CCNc1ccnc2cc(Cl)ccc12 | 0.82
CCN(CC)CCCCC(C)Nc1ccnc2cc(Cl)ccc12 (stereo not given) | 0.024

test system: not listed separately; experiment: Association constant evaluated towards Hematin mu-oxo dimer

Compound | Ka [M⁻¹]
CCN(CC)CCCC(C)Nc1cc(C)nc2cc(Cl)ccc12 (stereo not given) | 91000
CCN(CC)CCCC(C)Nc1ccnc2ccccc12 (stereo not given) | 85000
CCN(CC)CC(C)Nc1ccnc2cc(Cl)ccc12 (stereo not given) | 270000
CCN(CC)CCCC(C)Nc1ccnc2cc(N)ccc12 (stereo not given) | 290000
CCN(CC)CCCC(C)Nc1c(C)cnc2cc(Cl)ccc12 (stereo not given) | 150000
Nc1ccnc2cc(Cl)ccc12 | 52000
CCC(CC)CCCC(C)Nc1ccnc2cc(Cl)ccc12 (stereo not given) | 79000
CCNc1ccnc2cc(Cl)ccc12 | 46000

The remaining lines, values ahead:

Ka [M⁻¹] | Compound
290000 | CCN(CC)CCCC(C)Nc1ccnc2cc([N+](=O)[O-])ccc12 (stereo not given)
120000 | CCN(CC)CCCC(C)Nc1ccnc2cc(Br)ccc12 (stereo not given)
180000 | CCNCCCC(C)Nc1ccnc2cc(Cl)ccc12 (stereo not given) [DESETHYLCHLOROQUINE]
150000 | CCN(CC)CCCCC(C)Nc1ccnc2cc(Cl)ccc12 (stereo not given)

test system: Plasmodium falciparum; experiment: Parasite growth in chloroquine-resistant Plasmodium falciparum K1

Compound | IC50 [µM]
CCN(CC)CCCC(C)Nc1cc(C)nc2cc(Cl)ccc12 (stereo not given) | 1.1
CCN(CC)CCCC(C)Nc1ccnc2ccccc12 (stereo not given) | 8
CCN(CC)CC(C)Nc1ccnc2cc(Cl)ccc12 (stereo not given) | 0.093
CCN(CC)CCCC(C)Nc1ccnc2cc([N+](=O)[O-])ccc12 (stereo not given) | 0.068
CCN(CC)CCCC(C)Nc1ccnc2cc(N)ccc12 (stereo not given) | 4.3
CCN(CC)CCCC(C)Nc1ccnc2cc(Br)ccc12 (stereo not given) | 1.4
CCN(CC)CCCC(C)Nc1c(C)cnc2cc(Cl)ccc12 (stereo not given) | 0.059
CCNCCCC(C)Nc1ccnc2cc(Cl)ccc12 (stereo not given) [DESETHYLCHLOROQUINE] | 1.3
Nc1ccnc2cc(Cl)ccc12 | 1
CCC(CC)CCCC(C)Nc1ccnc2cc(Cl)ccc12 (stereo not given) | 0.2
CCN(CC)CCCC(C)Nc1ccnc2ccc(Cl)cc12 (stereo not given) | 4.9
CCNc1ccnc2cc(Cl)ccc12 | 0.87
CCN(CC)CCCCC(C)Nc1ccnc2cc(Cl)ccc12 (stereo not given) | 0.42

molecular target: hematin (cell-free polymerization, no protein); experiment: Inhibition of hematin polymerization

Compound | IC50 [µM]
CCN(CC)CCCC(C)Nc1ccnc2ccccc12 (stereo not given) | > 2500
CCN(CC)CC(C)Nc1ccnc2cc(Cl)ccc12 (stereo not given) | 18
CCN(CC)CCCC(C)Nc1ccnc2cc(N)ccc12 (stereo not given) | > 2500
CCN(CC)CCCC(C)Nc1c(C)cnc2cc(Cl)ccc12 (stereo not given) | 15
CCNc1ccnc2cc(Cl)ccc12 | 70

More lines, now with the values ahead:

IC50 [µM] | Compound
15 | CCNCCCC(C)Nc1ccnc2cc(Cl)ccc12 (stereo not given) [DESETHYLCHLOROQUINE]
> 2500 | CCN(CC)CCCC(C)Nc1ccnc2ccc(Cl)cc12 (stereo not given)
